{"data": "Measurements pooled from the literature", "target": "Tyrosine-protein kinase ITK/TSK (ITK, Homo sapiens, UniProt Q08881)", "Residues used in one study (Q08881 1-620)": "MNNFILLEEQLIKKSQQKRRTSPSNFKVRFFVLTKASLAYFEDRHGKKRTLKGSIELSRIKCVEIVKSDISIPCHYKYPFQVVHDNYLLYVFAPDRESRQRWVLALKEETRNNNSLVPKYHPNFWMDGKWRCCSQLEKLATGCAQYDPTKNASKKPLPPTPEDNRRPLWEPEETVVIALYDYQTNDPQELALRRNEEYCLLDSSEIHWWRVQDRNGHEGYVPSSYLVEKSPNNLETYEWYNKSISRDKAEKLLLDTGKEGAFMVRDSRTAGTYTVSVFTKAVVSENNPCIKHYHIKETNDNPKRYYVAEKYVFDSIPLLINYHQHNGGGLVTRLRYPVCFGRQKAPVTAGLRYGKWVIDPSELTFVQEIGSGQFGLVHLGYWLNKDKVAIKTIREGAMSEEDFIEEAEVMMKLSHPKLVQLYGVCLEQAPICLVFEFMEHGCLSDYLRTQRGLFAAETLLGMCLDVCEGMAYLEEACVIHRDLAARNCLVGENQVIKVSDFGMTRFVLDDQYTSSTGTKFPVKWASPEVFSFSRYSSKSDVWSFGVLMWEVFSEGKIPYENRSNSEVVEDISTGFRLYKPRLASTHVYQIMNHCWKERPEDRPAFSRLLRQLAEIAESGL", "note": "Lines come from different studies, so protocols differ."}
{"Structure (SMILES)": "CNC(=O)c1cc(Oc2ccc(NC(=O)Nc3ccc(Cl)c(C(F)(F)F)c3)cc2)ccn1", "observed": "enzyme activity", "mode": "inhibitor", "tested at": "0.3 µM", "endpoint": "inhibition", "result": "-10%"}
{"Structure (SMILES)": "O=c1c2ccccc2[nH]c(=S)n1CCN1CCC(=C(c2ccc(F)cc2)c2ccc(F)cc2)CC1", "observed": "enzyme activity", "mode": "inhibitor", "tested at": "0.5 µM", "endpoint": "remaining activity", "result": "97.1%"}
{"Structure (SMILES)": "Cc1ccc(NC(=O)c2ccc(C)c(C(F)(F)F)c2)cc1C#Cc1nn(C2CCC(O)CC2)c2ncnc(N)c12 (stereo not drawn)", "observed": "cell-free assay", "tested at": "10 µM", "endpoint": "remaining signal", "result": "102%"}
{"Structure (SMILES)": "C[C@@H]1CN(c2cc(-c3n[nH]c4ccc(OC5(C)CC5)cc34)ncn2)C[C@H](C)O1", "observed": "cell-free assay", "technique": "competition with immobilised ligand", "tested at": "0.1 µM", "endpoint": "remaining binding", "result": "87%"}
{"Structure (SMILES)": "Cc1sc(C(=O)NC2COC2)cc1-n1cc(NC(=O)Nc2c(F)cccc2Cl)cn1", "observed": "enzyme activity", "mode": "inhibitor", "tested at": "10 µM", "endpoint": "remaining activity", "result": "94.4%"}
{"Structure (SMILES)": "O=C(Nc1cccnn1)N1CCC(=Cc2cccc(Oc3ccc(C(F)(F)F)cn3)c2)CC1", "observed": "cell-free assay", "technique": "competition with immobilised ligand", "tested at": "1 µM", "endpoint": "remaining binding", "result": "100%"}
{"Structure (SMILES)": "CCCS(=O)(=O)Nc1ccc(F)c(C(=O)c2c[nH]c3ncc(-c4ccc(Cl)cc4)cc23)c1F", "observed": "enzyme activity", "mode": "inhibitor", "tested at": "1 µM", "endpoint": "inhibition", "result": "< 10%"}
{"Structure (SMILES)": "CN(C)C1CCN(CC#Cc2nn(C3CCCC3)c3nc(NCc4ccccc4)ncc23)C1 (stereo not drawn)", "observed": "enzyme activity", "mode": "inhibitor", "technique": "FRET", "tested at": "0.1 µM", "endpoint": "inhibition", "result": "1%"}
{"Structure (SMILES)": "Cc1ccc(Nc2nccc(N(C)c3ccc4c(C)n(C)nc4c3)n2)cc1S(N)(=O)=O", "observed": "cell-free assay", "tested at": "0.5 µM", "endpoint": "remaining signal", "result": "115%"}
{"Structure (SMILES)": "CC(C)(O)[C@H]1CC[C@H](Nc2ccc3ncc(-c4cccc(C(F)(F)F)c4)n3n2)CC1", "observed": "enzyme activity", "mode": "inhibitor", "tested at": "1 µM", "endpoint": "remaining activity", "result": "88.8%"}
{"Structure (SMILES)": "CO[C@H]1CC[C@H](CNc2ccc(S(=O)(=O)NC(=O)c3ccc(N4CCN(CC5=C(c6ccc(Cl)cc6)CC(C)(C)CC5)CC4)cc3Oc3cnc4[nH]ccc4c3)cc2[N+](=O)[O-])CC1", "observed": "cell-free assay", "technique": "competition with immobilised ligand", "tested at": "1 µM", "endpoint": "remaining binding", "result": "87%"}
{"Structure (SMILES)": "COc1cc2ncnc(Nc3ccc(Oc4ccccc4)c(C)c3C)c2cc1OC", "observed": "enzyme activity", "mode": "inhibitor", "tested at": "1 µM", "endpoint": "inhibition", "result": "7%"}
{"Structure (SMILES)": "CCN(CC)CCNC(=O)c1c(C)[nH]c(/C=C2\\C(=O)Nc3ccc(F)cc32)c1C", "observed": "enzyme activity", "mode": "inhibitor", "tested at": "0.3 µM", "endpoint": "inhibition", "result": "48%"}
{"Structure (SMILES)": "CC(C)(C)c1nc(-c2cccc(NS(=O)(=O)c3c(F)cccc3F)c2F)c(-c2ccnc(N)n2)s1", "observed": "enzyme activity", "mode": "inhibitor", "technique": "radiometric", "tested at": "1 µM", "endpoint": "remaining activity", "result": "109%"}
{"Structure (SMILES)": "COc1cc2nccc(Oc3ccc(NC(=S)NC(=O)c4ccccc4C)cc3)c2cc1OC", "observed": "enzyme activity", "mode": "inhibitor", "tested at": "0.5 µM", "endpoint": "remaining activity", "result": "80.6%"}
{"Structure (SMILES)": "CNCc1ccccc1-c1csc([C@H](C)Nc2nc(C)nc3cc(OC)c(OC)cc23)c1", "observed": "cell-free assay", "technique": "competition with immobilised ligand", "tested at": "1 µM", "endpoint": "remaining binding", "result": "100%"}
{"Structure (SMILES)": "COc1cc(C)c(Sc2cnc(NC(=O)c3ccc(N4CCN(CCCCCCCNC(=O)COc5cccc6c5C(=O)N(C5CCC(=O)NC5=O)C6=O)CC4)cc3)s2)cc1C(=O)N1CCN(C(C)=O)CC1 (stereo not drawn)", "observed": "binding", "tested at": "1 µM", "endpoint": "inhibition", "result": "> 90%"}
{"Structure (SMILES)": "c1nc2c(Nc3ccc4c(c3)OCCO4)nc(Nc3ccc4c(c3)OCCO4)nc2[nH]1", "observed": "enzyme activity", "mode": "inhibitor", "tested at": "10 µM", "endpoint": "activity vs control", "result": "5.1%"}
{"Structure (SMILES)": "CC1=C(C#N)[C@@H](c2ccc3[nH]nc(C)c3c2)C(C#N)=C(c2ccc(Cl)cc2)N1", "observed": "cell-free assay", "technique": "competition with immobilised ligand", "tested at": "1 µM", "endpoint": "remaining binding", "result": "97.2%"}
{"Structure (SMILES)": "COc1ccc(C(=O)Nc2sc3c(c2C(N)=O)CCCC3)cc1OC", "observed": "enzyme activity", "mode": "inhibitor", "tested at": "0.5 µM", "endpoint": "remaining activity", "result": "99.6%"}
{"Structure (SMILES)": "CC(C)CC(=O)N1CCc2nc(-c3ccc(Br)cc3)nc(N(C)Cc3ccccc3)c2C1", "observed": "cell-free assay", "technique": "competition with immobilised ligand", "tested at": "0.1 µM", "endpoint": "remaining binding", "result": "100%"}
{"Structure (SMILES)": "Cc1cnc(NC2CCOCC2)nc1-n1cnc(C(=O)NC(CN)c2cc(F)cc(Cl)c2)c1 (stereo not drawn)", "observed": "enzyme activity", "mode": "inhibitor", "technique": "radiometric", "tested at": "1 µM", "endpoint": "remaining activity", "result": "92%"}
{"Structure (SMILES)": "CCC(=O)N[C@H]1CC[C@@H](C(=O)N(C)c2ccc(-c3nc4ccccc4o3)cc2)C1", "observed": "cell-free assay", "technique": "competition with immobilised ligand", "tested at": "1 µM", "endpoint": "remaining binding", "result": "100%"}
{"Structure (SMILES)": "O=C(Nc1cnn(-c2csc(C(=O)NC3COC3)c2)c1)Nc1ccccc1Cl", "observed": "enzyme activity", "mode": "inhibitor", "tested at": "5 µM", "endpoint": "remaining activity", "result": "107%"}
{"Structure (SMILES)": "O=c1cc(-c2cccc3c2Sc2ccccc2S3)oc(N2CCOCC2)c1", "observed": "enzyme activity", "mode": "inhibitor", "tested at": "0.5 µM", "endpoint": "remaining activity", "result": "96.6%"}
{"Structure (SMILES)": "c1cnn2ncc(-c3ccnc(N4CCC45COC5)n3)c2c1", "observed": "binding", "tested at": "1 µM", "endpoint": "remaining binding", "result": "100%"}
{"Structure (SMILES)": "CO[C@@H](C)c1c(Nc2ccc([C@H](N(C)C(=O)C3CCS(=O)(=O)CC3)C(F)(F)F)cc2)cnc2cc(Cl)nn12", "observed": "cell-free assay", "technique": "competition with immobilised ligand", "tested at": "1 µM", "endpoint": "remaining binding", "result": "88%"}
